The text below walks through data of ChEMBL document CHEMBL1157319, “Altenuene derivatives from an unidentified freshwater fungus in the family Tubeufiaceae” (2006).

SMILES strings stand for the structures. Calls of active or inactive are those of the source. The calls are words filed in the database; no cut-off is given here.

For one test, the system named is Bacillus subtilis. Put plainly: Antibacterial activity against Bacillus subtilis ATCC 6051 at 100 ug/disk by disk diffusion method. As to conditions: for zone of inhibition at 100 µg/disc: read-out: IZ. It counts as functional. In outline: (§1)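 Paper disks each loaded with 100 µg of test material; gentamicin sulfate at 25 µg/disk served as the positive standard. Read-out was the diameter of the inhibition zone in mm. The same panel also included Escherichia coli ATCC 25922.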

The next test has as its system Fusarium verticillioides. Put plainly: Antifungal activity against Fusarium verticillioides NRRL 25457 at 200 ug/disk by disk diffusion method. It counts as functional, organism-based.
The next test relates to Aspergillus flavus. Put plainly: Antifungal activity against Aspergillus flavus NRRL 6541 at 200 ug/disk by disk diffusion method. It counts as functional, organism-based.
The test system of a further test is Staphylococcus aureus. Put plainly: Antibacterial activity against Staphylococcus aureus ATCC 29213 at 100 ug/disk by disk diffusion method. It counts as functional. As to conditions: for zone of inhibition at 100 µg/disc: read-out: IZ. Put shortly:
as §1

The next test deals with Candida albicans. Put plainly: Antifungal activity against Candida albicans ATCC 14053 at 200 ug/disk by disk diffusion method. It counts as functional, organism-based.

For the compound `COc1cc(O)c2c(c1)C1=C[C@@H](O)[C@@H](O)C[C@]1(C)OC2=O`, in the test on Bacillus subtilis, the outcome was inactive.
`COc1cc(O)c2c(c1)[C@H]1C[C@H](O)[C@@H](O)C[C@]1(C)OC2=O`: the result in the test on Bacillus subtilis, with Fusarium verticillioides, with Aspergillus flavus, with Staphylococcus aureus and in the test with Candida albicans was inactive.
In the case of `COc1cc(O)c2c(c1)C1=C[C@H](O)[C@@H](O)C[C@]1(C)OC2=O` [ALTENUENE], the zone of inhibition at 100 µg/disc stood at 20 mm in the test with Bacillus subtilis and 18 mm with Staphylococcus aureus.
For `COc1cc(O)c2c(c1)C1=CC(=O)[C@H](O)C[C@]1(C)OC2=O` [DEHYDROALTENUENE A], the zone of inhibition at 100 µg/disc in the test with Bacillus subtilis came out at 13 mm. For the same compound, the outcome in the test with Fusarium verticillioides, in the test on Aspergillus flavus and in the test with Candida albicans was inactive.
Consider `COc1cc(O)c2c(c1)C1=CC(=O)[C@@H](O)C[C@]1(C)OC2=O` [DEHYDROALTENUENE B], for which the zone of inhibition at 100 µg/disc in the test with Bacillus subtilis is 20 mm; with Staphylococcus aureus, 14 mm. Further, the outcome in the test on Fusarium verticillioides, with Aspergillus flavus and in the test with Candida albicans was inactive.
Turning to `COc1cc(O)c2c(c1)[C@H]1C[C@@H](O)[C@@H](O)C[C@]1(C)OC2=O` [DIHYDROALTENUENE A], the values for the zone of inhibition at 100 µg/disc with Bacillus subtilis and in the test with Staphylococcus aureus were 50 mm and 14 mm, respectively. Besides, the result with Fusarium verticillioides, in the test with Aspergillus flavus and with Candida albicans was inactive.
Regarding `COc1cc(O)c2c(c1)C1=C[C@@H](O)[C@H](O)C[C@]1(C)OC2=O` [ISOALTENUENE], the zone of inhibition at 100 µg/disc in the test on Bacillus subtilis was found to be 30 mm.
